Bioassay records from PubChem BioAssay.
Only some compounds are listed: those with a hit (about 1.2% of all), similar ones and a draw of the others.
ARFGAP1 inh – inhibits rat ARF GTPase activating protein 1; Q62848; Arfgap1-stimulated ARF1 GTP hydrolysis, GDP FP detection; inhibition, % at 16.5 µM; 360,000 compounds, 0.26% hits; AID 651572;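 active = inhibition above a per-plate limit, mean inhibition of low control wells plus 3 SD, cut at about 25% in these data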;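 also: 0% = DMSO wells with enzyme and 100% = wells lacking Arfgap1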
Target sequence (Q62848 1-136 limits assumed): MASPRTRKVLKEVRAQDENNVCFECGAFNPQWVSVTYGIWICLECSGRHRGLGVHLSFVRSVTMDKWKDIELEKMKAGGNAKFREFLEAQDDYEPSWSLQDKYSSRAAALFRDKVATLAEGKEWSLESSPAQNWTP
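System: truncated rat Arfgap1 GAP domain / Medium: HEPES-based buffer, pH 7.5 / Also added: N-terminally truncated human ARF1-GTP substrate / Incubation: enzyme reaction 120 min at 25 °C after 20 min preincubation / Measured by: FP of antibody-bound GDP Alexa 633 tracer, ex 620/em 688 nm / Replicates: singlicate, each compound tested once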
IDE cell activ – IDE (human) activation, cell-based; P14735; HEK cells, FAbeta-B cleavage, fluorescence polarization; 0% vehicle, 100% cell-free pure enzyme wells; activation, % at 5.96 µM; 340,000 compounds, 0.073% hits;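 active = activation above the mean of all tested compounds plus 3 SD, set per screening campaign, cut at about 17% in these data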
PREPL inhibitor – inhibits the human prolyl oligopeptidase-like enzyme. Q4J6C6. recombinant PREPL, fluorescence polarization activity-based probe. inhibition, % at 5.96 µM. 320,000 compounds, 0.68% hits;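 also: 0% = enzyme with DMSO and 100% = wells lacking enzyme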
IDE cell inh – inhibits human insulin-degrading enzyme in HEK cells | inhibition, % at 5.59 µM | P14735 | FAbetaB cleavage, fluorescence polarization | 320,000 compounds, 0.41% hits | AID 434962;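 active = percent inhibition above the average of all tested compounds plus 3 SD, set per screening campaign, cut at about 16% in these data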;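 also: IDE supplied by intact live HEK cells; FP after avidin binding of uncleaved biotin substrate so inhibition keeps polarization high; 0% = DMSO wells and 100% = 60 µM reference IDE inhibitor Ii1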
ASAP1 inh – ASAP1 ArfGAP inhibition | Q9ULH1 | ASAP1-stimulated ARF1 GTP hydrolysis, GDP FP detection | inhibition, % at 16.5 µM | 360,000 compounds, 0.19% hits | AID 624377; in the data active = inhibition above about 25%;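 also: 0% = vehicle with enzyme and substrate and 100% = no enzyme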
Target sequence (Q9ULH1 325-724 limits assumed): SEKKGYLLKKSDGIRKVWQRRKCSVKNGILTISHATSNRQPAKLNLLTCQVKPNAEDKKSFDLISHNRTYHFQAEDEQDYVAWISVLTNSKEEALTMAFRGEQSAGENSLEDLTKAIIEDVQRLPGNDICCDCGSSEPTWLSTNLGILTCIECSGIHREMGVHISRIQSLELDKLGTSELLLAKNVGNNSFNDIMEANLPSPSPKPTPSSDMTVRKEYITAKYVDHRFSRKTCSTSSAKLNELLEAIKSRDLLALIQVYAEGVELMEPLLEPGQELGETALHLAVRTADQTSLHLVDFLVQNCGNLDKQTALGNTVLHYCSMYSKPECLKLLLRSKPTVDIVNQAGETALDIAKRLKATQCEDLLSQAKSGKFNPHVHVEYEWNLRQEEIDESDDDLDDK
PREPL inh cf – human PREPL inhibition, confirmation; shares compounds with PREPL inhibitor; recombinant PREPL, fluorescence polarization activity probe; inhibition, % at 5.96 µM; 2,000 compounds, 67% hits; AID 2803;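 also: 0% = protein with DMSO and 100% = wells lacking protein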
* hit, by the source's call; · = no result given. Rule as the data show it, unless noted: active = inhibition above about 43%; inactive = the rest.

SMILES	ARFGAP1 inh	IDE cell activ	PREPL inhibitor	IDE cell inh	ASAP1 inh	PREPL inh cf
COc1ccc(N2CCN(c3cc(C)nc4ccc(OC)cc34)CC2)cc1	-9	6	43*	1	2	50*
CC(C)Cn1cc(C(=O)N2CCN(c3ccccn3)CC2)c2c3ccccc3n(C)c2c1=O	12	-2	51*	0	3	43
CCC(=O)Nc1ccc(NC(=S)NC(=O)c2oc3ccccc3c2C)cc1	3	2	2	1	-2	·
Cc1cccc(NC(=O)c2nc[nH]c2C(=O)N[C@@H](C)C(=O)OC(C)(C)C)c1	18	3	9	-3	3	·
CCCCNC(=O)C[C@H]1C[C@@]2(C(=O)OC)C(=C[C@H](C3CCCC3)O[C@@H]2C)N(Cc2ccccc2)C1=O	2	·	·	·	3	·
COc1ccc(-c2oc3ncn(CCN4CCOCC4)c(=N)c3c2-c2ccc(OC)cc2)cc1	-7	2	48*	-1	-8	35
Cn1c(N2CCCC2)nc2c1c(=O)n(Cc1ccc(F)cc1)c(=O)n2C	-10	-3	7	-4	-8	·
N#CCCN(CCC#N)C(=O)C1c2ccccc2Oc2ccccc21	-4	7	82*	-2	2	5
COc1ccc2c(c1)[C@@]1(OCCC=C[C@H]1C)C(=O)N2Cc1ccc(F)cc1	14	·	·	·	10	·
COc1ccc(CSc2ccc(-c3nc4ccccn4c3NCc3ccccc3)cc2OC)cc1	1	2	49*	-1	2	41
CC1CCCN(Cc2c(O)ccc3c(=O)c(-c4nc5ccccc5s4)c(N)oc23)C1 (configuration not stated)	13	2	65*	5	5	62*
O=C(/C=C/c1ccc(F)cc1)Nc1cc(S(=O)(=O)N2CCOCC2)ccc1N1CCCC1	8	-1	13	0	-8	·
CCOC(=O)c1sc2nc(N3CCOCC3)c3c(c2c1N)CC(C)(C)N(C)C3	-9	2	20	5	1	·
CCOC(=O)CC(NC(=O)CCc1c(C)nc2ncnn2c1C)c1ccc(C)cc1 (configuration not stated)	0	1	9	-3	-1	·
CS(=O)(=O)Nc1ccc(F)cc1	4	·	·	·	-7	·
COc1ccc(-n2c(CN3CCN(Cc4ccccc4)CC3)nc3ccc([N+](=O)[O-])cc3c2=O)c(OC)c1	7	5	51*	-2	-6	38
CC(Nc1nc(-c2ccc(F)cc2)cs1)c1nc2cc(Cl)c(N3CCCCC3)cc2n1CCOCCO (configuration not stated)	9	5	55*	-3	17	50*
O=C(O)c1ccc(N/N=C/c2ccc(-c3cccc(Cl)c3)o2)cc1	-10	1	57*	6	0	55*
C[C@H](O)[C@@H]1C(=O)N2CCc3c([nH]c4ccccc34)[C@@H]2C[C@@H]1N(C)C(=O)OCc1ccccc1	-1	·	·	·	10	·
COc1ccccc1-c1nc(C#N)c(N2CCN(c3ccccc3)CC2)o1	16	4	48*	-4	-14	39
CCN1C(=O)/C(=C\c2cccn2-c2ccc([N+](=O)[O-])cc2)N(CC)C1=S	15	7	1	2	0	·
O=C(CCN1CCCCCC1)Nc1ccc2c(c1)OCCO2	3	4	45*	-1	20	12
O=C(Cc1cccc2ccccc12)Nc1nnc(-c2cccc([N+](=O)[O-])c2)s1	-6	7	46*	-2	-3	28
O=[N+]([O-])c1cccc(-c2cc3cccc[n+]3cc2-c2cccc([N+](=O)[O-])c2)c1	0	-5	25	-7	-7	·
CN(C)CCN1C(=O)C(O)=C(C(=O)c2cc3ccccc3o2)C1c1ccc(N(C)C)cc1 (configuration not stated)	6	-5	51*	13	-17	54*
SMILES	ARFGAP1 inh	IDE cell activ	PREPL inhibitor	IDE cell inh	ASAP1 inh	PREPL inh cf
Nc1cc2nsnc2cc1Br	22	1	46*	2	-6	32
O=C(NCc1cccnc1)c1c(O)c2cccc3c2n(c1=O)CCC3	0	8	-5	1	-6	·
Nc1nc(SCC(=O)c2ccc(Br)s2)n[nH]1	-2	·	52*	-1	10	29
N=c1c(C(=O)NCc2ccc(F)cc2)cc2c(=O)n3ccccc3nc2n1Cc1cccnc1	5	-7	45*	14	0	42
CC(C)n1cnc2c(NCc3ccccc3)cc(N[C@H](C)CO)cc21	·	2	61*	5	·	22
CN(C(=O)NC1CCCCC1)[C@H]1C[C@H]2c3[nH]c4ccccc4c3CCN2C(=O)[C@H]1CO	-9	·	·	·	1	·
Oc1ccc(N=Nc2ccccc2-c2nn[nH]n2)c(O)c1	-14	2	51*	-1	-2	53*
O=C(COc1ccccc1[N+](=O)[O-])N/N=C/c1cccc(OC(=O)c2ccc3c(c2)OCO3)c1	13	6	47*	-5	14	20
Cc1cccc(C(=O)N(C(=O)c2cccc(C)c2)N(C)C)c1	13	4	·	·	-5	·
Oc1c(CN2CCOCC2)cc(COCc2ccccc2)c2cccnc12	4	7	56*	-2	-8	65*
COc1ccc(-c2[nH]nc3c2C(c2ccsc2)C(C#N)=C(N)O3)cc1 (configuration not stated)	4	4	89*	-3	12	-15
CC(C)(C)c1ccc(OCCC(=O)Nc2ccc(N3CCOCC3)cc2N2CCOCC2)cc1	-4	2	49*	0	-10	42
c1ccc2c(c1)[nH]c1c(N3CCSCC3)ncnc12	-2	-10	9	11	0	·
O=C(C[C@H]1C/C=C\C[C@@H](Cc2ccc(F)cc2)C(=O)OC[C@H]2CCCN2C1=O)N[C@@H](CO)Cc1ccccc1	-2	-3	60*	3	-7	51*
O=C(N/N=C/c1ccc2c(c1)OCO2)C(=O)Nc1ccccc1Cl	3	-1	·	·	-13	·
C#CCOCCOCCOCCNc1nc(N2CCN(C(=O)[C@H](CCCCN)n3cc([C@@H](N)CO)nn3)CC2)nc(N2CCN(C(=O)[C@H](Cc3cc4ccccc4[nH]3)n3cc([C@@H](N)CC(C)C)nn3)CC2)n1	·	·	52*	5	·	51*
